Source: ChEMBL document CHEMBL4513216, “Probing the Open Global Health Chemical Diversity Library for Multistage-Active Starting Points for Next-Generation Antimalarials” (ACS Infect Dis, 2020)

assay: Toxicity liver stage against HepG2, at 10uM; format: cell-based; design: test concentration 10 uM, cell line HepG2-A16-CD81EGFP; details: human, HepG2-A16-CD81EGFP cells; read-out: INHIBITION
How it was run: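 Uninfected HepG2-A16-CD81EGFP cells, 3 × 10^3 per well, 1536-well, plated on prespotted compound at 10 μM final, parasite-free screening media added to match infected plates; puromycin 10 μM positive, DMSO 0.5% negative; run in parallel with 48 h PbLuc assay at 37 °C, 5% CO2; viability by CellTiter-Glo luminescence, normalized to controls.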

Q: With CC(C)CNC(=O)c1c(-n2cnnn2)sc2c1CCCC2 as the compound, how does the cytotoxicity at 10 µM read?
A: 10.8%

Q: With CCOCc1ccccc1NC(=O)NC1CCN(c2ncccn2)CC1 as the compound, how does the cytotoxicity at 10 µM read?
A: -4.78%

Q: With O=C(O)c1nnn(-c2cc(F)cc(F)c2)c1-c1ccncc1 as the compound, how does the cytotoxicity at 10 µM read?
A: 7.16%

Q: For COCc1nc(Cn2c(C)cc(C(F)(F)F)cc2=O)no1, which cytotoxicity at 10 µM is on record?
A: -2.74%

Q: With CCS(=O)(=O)N1CCC2(CC1)CC1(CCN(CCOC)CC1)C(=O)N2C as the compound, how does the cytotoxicity at 10 µM read?
A: 0.503%

Q: For CC(C)(C)c1nc(CN2CCc3onc(-c4cccc(F)c4)c3C2)no1, which cytotoxicity at 10 µM is on record?
A: 6.2%

Q: Which cytotoxicity at 10 µM does the source give for CO[C@H]1CN(c2ccccc2)S(=O)(=O)[C@@]12CCN(Cc1ccccc1)C2 here?
A: -4.86%

Q: Which cytotoxicity at 10 µM does the source give for CCn1cncc1-c1nc2c([nH]1)CC(C)(C)CNC2=O here?
A: 7.51%

Q: Which cytotoxicity at 10 µM does the source give for Cc1noc(C)c1CN(C)CC1CC(C2CCCCC2)=NO1 (stereo not given) here?
A: 3.72%

Q: Which cytotoxicity at 10 µM does the source give for O=C1CC(c2ccccc2F)c2c(n3ccsc3nc2=O)N1 (stereo not given) here?
A: -5.93%

Q: Which cytotoxicity at 10 µM does the source give for CCS(=O)(=O)N1CCC2(CC(=O)N(c3cnn(C)c3)C2)C1 (stereo not given) here?
A: 6.92%

Q: For CN(CCO)C[C@@H]1CN(C(=O)c2cccc(OC(F)F)c2)C[C@@H]1CO, which cytotoxicity at 10 µM is on record?
A: -0.185%

Q: For CO[C@H]1CN(C(=O)OC(C)(C)C)CC1NCc1ccco1 (stereo not given in full), which cytotoxicity at 10 µM is on record?
A: -46.9%

Q: Which cytotoxicity at 10 µM does the source give for O=C(c1ccco1)N1Cc2nccn2CC(Cn2ncccc2=O)C1 (stereo not given) here?
A: 5.09%

Q: Which cytotoxicity at 10 µM does the source give for O=C1NCCN(CC2CC2)C12CCN(Cc1ccccc1)CC2 here?
A: -78.7%

Q: Which cytotoxicity at 10 µM does the source give for Cn1cnnc1S(=O)(=O)C1CCN(S(=O)(=O)C2CC2)CC1 here?
A: -9.99%

Q: For Cc1nccn1-c1cc(CNC(=O)COCC2CC2)ccn1, which cytotoxicity at 10 µM is on record?
A: 2.37%

Q: For Cc1cc(=O)n(CC(=O)NCCC(C)C)c(-c2cccc(Cl)c2)n1, which cytotoxicity at 10 µM is on record?
A: -2.32%

Q: Which cytotoxicity at 10 µM does the source give for CCC(C)Sc1ncc(-c2c(C#N)c(N)nc3c2COCC3)cn1 (stereo not given) here?
A: 15.1%

Q: With COc1cccc(CC(C)NC(=O)NC(C)C)c1 (stereo not given) as the compound, how does the cytotoxicity at 10 µM read?
A: 4.72%

Q: Which cytotoxicity at 10 µM does the source give for CC(C)Cc1cc(NC(=O)c2ccccn2)n(C)n1 here?
A: -7.22%

Q: For Cc1nn(-c2ccc(C(=O)O)cc2)c2c1C(c1cccs1)SCC(=O)N2 (stereo not given), which cytotoxicity at 10 µM is on record?
A: -0.607%

Q: Which cytotoxicity at 10 µM does the source give for Cc1noc(C)c1CCCNC(=O)C1CCCN(C(=O)C2CC2)C1 (stereo not given) here?
A: -0.185%

Q: With CC(C)c1nnc2n1CCN(CC(=O)Nc1sccc1C#N)C2 as the compound, how does the cytotoxicity at 10 µM read?
A: -2.6%

Q: Which cytotoxicity at 10 µM does the source give for Cc1cc(C(=O)N2CCc3ncnc(N4CCSCC4)c3CC2)[nH]n1 here?
A: -6.98%

Q: For Cc1cnn(CC(C)NCc2c(C)nn(Cc3ccccc3)c2C)c1 (stereo not given), which cytotoxicity at 10 µM is on record?
A: -4.66%

Q: With Cc1ccc(OCCN(C)C2CCOC2=O)cc1 (stereo not given) as the compound, how does the cytotoxicity at 10 µM read?
A: -146%

Q: For CCc1c(C)sc2c1c(N)nc(=O)n2CCN1CCCCC1, which cytotoxicity at 10 µM is on record?
A: 9.49%

Q: With CN(C(=O)Cn1nc(-c2ccc(Br)cc2)ccc1=O)C1CCS(=O)(=O)C1 (stereo not given) as the compound, how does the cytotoxicity at 10 µM read?
A: 4.38%

Q: Which cytotoxicity at 10 µM does the source give for OCC1CCCN1c1cc(NCc2cccs2)ncn1 (stereo not given) here?
A: -5.62%

Q: For Cn1cnc2c1CCN(CCS(=O)(=O)c1ccc(Cl)cc1)C2, which cytotoxicity at 10 µM is on record?
A: -6.67%

Q: Which cytotoxicity at 10 µM does the source give for Cc1cc(S(=O)(=O)NCC(O)c2sccc2C)ccc1F (stereo not given) here?
A: -1.81%

Q: With COC1CCCN(c2nc(C)nc3c2CCN(Cc2ccco2)CC3)C1 (stereo not given) as the compound, how does the cytotoxicity at 10 µM read?
A: 2.02%

Q: For CCC[C@@H]1CN(C(=O)c2c(F)ccc(C)c2Cl)C[C@H]1C(=O)O, which cytotoxicity at 10 µM is on record?
A: -4.39%

Q: With Cn1ncnc1CNc1ccccc1C(=O)NC(C)(C)C as the compound, how does the cytotoxicity at 10 µM read?
A: 3.9%

Q: Which cytotoxicity at 10 µM does the source give for CN1CCN(C(=O)C2CCCN(c3cccnn3)C2)CC1 (stereo not given) here?
A: -10.8%

Q: For Cc1cc(NCc2ccc(S(N)(=O)=O)cc2)nc(C)n1, which cytotoxicity at 10 µM is on record?
A: -2.08%

Q: For CSc1ccccc1C(=O)N1C[C@@H]2CC[C@H]1CN(C(=O)N(C)C)C2, which cytotoxicity at 10 µM is on record?
A: -3.99%

Q: For COCc1noc(Cn2ccc3ncccc3c2=O)n1, which cytotoxicity at 10 µM is on record?
A: 1.56%

Q: For CN1CCc2nc(C3CCCN(C(=O)CC(C)(C)C)C3)ncc2C1 (stereo not given), which cytotoxicity at 10 µM is on record?
A: -10.3%

Q: With O=C(NCCOc1ccc(Cl)cn1)NCCc1ccccn1 as the compound, how does the cytotoxicity at 10 µM read?
A: 7.95%

Q: Which cytotoxicity at 10 µM does the source give for Cc1nc(Nc2cnccn2)cc(C2CCCN2)n1 (stereo not given) here?
A: -9.46%

Q: Which cytotoxicity at 10 µM does the source give for Cn1cc(N2C(=O)CC[C@@H]3[C@H]2CCN3CC2CCOCC2)cn1 here?
A: 7.86%

Q: With COCCN(CCOC)C(=O)c1ccn(-c2ccccc2Cl)n1 as the compound, how does the cytotoxicity at 10 µM read?
A: -1.59%

Q: Which cytotoxicity at 10 µM does the source give for Cc1cc(C)n(CC2CN(c3ccc(C#N)cn3)CCO2)n1 (stereo not given) here?
A: -1.56%
